In ChEMBL document CHEMBL1123290, “Synthesis, antimalarial activity, and quantitative structure-activity relationships of tebuquine and a series of related 5-[(7-chloro-4-quinolinyl)amino]-3-[(alkylamino)methyl] [1,1'-biphenyl]-2-ols and N omega-oxides” (1986):

Assays:
Assay type in all cases: functional
Mus musculus [1] = experiment: Antimalarial activity, administered as a single subcutaneous dose of 80 mg/kg, 72 hrs post infection measured as number of mice (Mus musculus) surviving at 60 days post infection
Procedure, shortened: (§1)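 Mice were infected with a normal drug-sensitive Plasmodium berghei strain. At 72 h postinfection each received one subcutaneous dose of compound dissolved or suspended in peanut oil, in five-mouse groups per dose. The read-out was the number of mice alive at 60 days postinfection, which were scored as cured.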

Plasmodium berghei [2] = experiment: Change in mean survival time for control (average 6.2 days) versus treated mice (Mus musculus) 72 hrs after 20 mg/kg subcutaneous dose
Plasmodium berghei [3] = experiment: Antimalarial activity as 60-day survivors in infected mice (Mus musculus) after single 320mg/kg subcutaneous dose 72 hr post infection; procedure, shortened: as §1
Plasmodium berghei [4] = experiment: Difference in mean survival time in mice (Mus musculus) (control = 6.2 days) after single 40mg/kg subcutaneous dose 72hr post infection
Plasmodium berghei [5] = experiment: Antimalarial activity as 60-day survivors in Plasmodium berghei infected mice (Mus musculus) after single 160mg/kg subcutaneous dose 72 hr post infection; procedure, shortened: as §1
Plasmodium berghei [6] = experiment: Change in mean survival time for control (average 6.2 days) versus treated mice (Mus musculus) 72 hrs after 10 mg/kg subcutaneous dose
Mus musculus [7] = experiment: Antimalarial activity, administered as a single subcutaneous dose of 640 mg/kg, 72 hrs post infection measured as number of mice (Mus musculus) surviving at 60 days post infection; procedure, shortened: as §1
Plasmodium berghei [8] = experiment: Change in mean survival time for control (average 6.2 days) versus treated mice (Mus musculus) 72 hrs after […] subcutaneous dose
Plasmodium berghei [9] = experiment: Change in mean survival time for control (average 6.2 days) versus treated mice (Mus musculus) 72 hrs after […] subcutaneous dose
Plasmodium berghei [10] = experiment: Change in mean survival time for control (average of 6.2 days) versus treated mice (Mus musculus) 72 hrs after 80 mg/kg subcutaneous dose
Mus musculus [11] = experiment: Antimalarial activity, administered as a single subcutaneous dose of 40 mg/kg, 72 hrs post infection measured as number of mice (Mus musculus) surviving at 60 days post infection; procedure, shortened: as §1
Plasmodium berghei [12] = experiment: Change in mean survival time for control (average 6.2 days) versus treated mice (Mus musculus) 72 hrs after 160 mg/kg subcutaneous dose
Plasmodium berghei [13] = experiment: Change in mean survival time for control (average 6.2 days) versus treated mice (Mus musculus) 72 hrs after 5 mg/kg subcutaneous dose
Plasmodium berghei [14] = experiment: Antimalarial activity in primary screen
Plasmodium berghei [15] = experiment: Change in mean survival time for control (average 6.2 days) versus treated mice (Mus musculus) 72 hrs after 640 mg/kg subcutaneous dose
Plasmodium berghei [16] = experiment: Change in mean survival time for control (average 6.2 days) versus treated mice (Mus musculus) 72 hrs after 320 mg/kg subcutaneous dose

Structure (SMILES)	No. of mice cured (Mus musculus [1])	Delta MST (Plasmodium berghei [2]) [days]	No. of mice cured (Plasmodium berghei [3])	Delta MST (Plasmodium berghei [4]) [days]	No. of mice cured (Plasmodium berghei [5])	Delta MST (Plasmodium berghei [6]) [days]	No. of mice cured (Mus musculus [7])	Delta MST (Plasmodium berghei [8]) [days]	Delta MST (Plasmodium berghei [9]) [days]	Delta MST (Plasmodium berghei [10]) [days]	No. of mice cured (Mus musculus [11])	Delta MST (Plasmodium berghei [12]) [days]	Delta MST (Plasmodium berghei [13]) [days]	ED30 (Plasmodium berghei [14]) [mg/kg]	Delta MST (Plasmodium berghei [15])	Delta MST (Plasmodium berghei [16]) [days]
CCN(CC)Cc1cc(Nc2ccnc3cc(Cl)ccc23)ccc1O.Cl	2	8.3	5	11.9	5	5.7	5									
CCN(CC)Cc1cc(Nc2ccnc3cc(Cl)ccc23)cc(-c2ccccc2F)c1O		16.4	5	18.4	2	12.8	5	0	0.4	26.2	1	33.1	4.4	26.8		
CCN(CC)Cc1cc(Nc2ccnc3cc(Cl)ccc23)cc(-c2ccc(Cl)c(Cl)c2)c1O	4	15.7	5	23.7	4	0.9	3	-0.1	-0.3	33.4	3	21.4	0.1	22.7	10.9 days	
CCN(CC)Cc1cc(Nc2ccnc3cc(Cl)ccc23)cc(-c2ccc(F)cc2)c1O				13.4							2	12.8		8.8	14.8 days	
CCN(CC)Cc1cc(Nc2ccnc3cc(Cl)ccc23)cc(-c2ccccc2OC)c1O	2	6.2	2	9.4	2	2.6	5	-0.2	0.2	14.9		18.9	0.4	74		37.9
Oc1c(CN2CCCC2)cc(Nc2ccnc3cc(Cl)ccc23)cc1-c1ccc(Cl)c(Cl)c1	1	8.3	3	18.5	4	0.1	3	-0.1	-0.1	30.2					33.9 days	25.9
CCN(CC)Cc1cc(Nc2ccnc3cc(Cl)ccc23)cc(-c2cc(OC)ccc2OC)c1O		0		3.8						3.6		4		9680	8.6 days	8.8
CC(C)(C)NCc1cc(C(C)(C)C)cc(-c2ccc(Cl)cc2)c1O		5.1	5	12.9	5		5			15.7						
CCN(CC)Cc1cc(Nc2ccnc3cc(Cl)ccc23)cc(-c2ccc(OC)cc2)c1O	1	4.3	3	7.3	2	2.9	5	0.5	0.1	12.4		16.1	1.3	112		28.9
CCN(CC)Cc1cc(Nc2ccnc3cc(Cl)ccc23)cc(-c2ccccn2)c1O		2.6	3	3.8			3			7.8		11.2		160	25.3 days	15.8
Oc1c(CNC23CC4CC(CC(C4)C2)C3)cc(Nc2ccnc3cc(Cl)ccc23)cc1-c1ccc(Cl)cc1	4	7.5	5	18.5	4	0.1	2	-0.5	-0.3	23		39	-0.3		19 days	
CCN(CC)Cc1cc(Nc2cc[n+]([O-])c3cc(Cl)ccc23)ccc1O			5		3		3									
CCN(CC)Cc1cc(Nc2ccnc3cc(Cl)ccc23)cc(-c2ccc(OC)c(OC)c2)c1O		1.2		3.8			1			5.4		8.6		927	13.1	12
CCN(CC)Cc1cc(Nc2ccnc3cc(Cl)ccc23)cc(CN(CC)CC)c1O [CYLCLOQUINE]	2	15.1	5	19.1	4	11.5	5									
